Here are results for ten compounds from PubChem BioAssay.

Usually inhibition stands for the drop in the measured response relative to a control, in per cent.

Calls of active or inactive are those of the source.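 The calls were made as follows, unless noted: active = inhibition of the reporter signal at or above 50%; inactive = inhibition below 50%.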

The nature of assay [1]: inhibitors of TNFa-induced NFkB p65 translocation, primary screen, imaging, HUVEC, MLSMR starter and 10KST1 sets (AID 438;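 active = inhibition above 20% together with a positive visual image hit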;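 also: compound added about 3h40 before a 20 min TNFalpha stimulation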;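 as to inhibition: signal is the nuclear over cytoplasmic p65 intensity ratio per well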). The note with it: HUVEC TNFa-induced p65 nuclear translocation; cell count: measured here: nuclei count (cytotoxicity indicator), at 2.08 µM; inhibition: at 2 µM, stronger effect = higher value, 0% TNFa-plus-vehicle, 100% no-TNFa wells.
Assay [2] can be described thus: inhibitors of mutant huntingtin aggregation, primary screen, imaging, exon1htt(103Q)mCFP cells, high-content imaging (AID 483;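 active = visual image review flags a hit and inhibition of aggregation exceeds 20%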;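 also: compound exposure lasted 3 days before fixation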;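 as to nuclei count: percent of the per-plate median nuclei count of sample wells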). The note with it: exon1htt(103Q)mCFP cell line, aggregate imaging, at 2 µM; inhibition of aggregation: stronger effect = higher value; nuclei count: measured here: cell count, toxicity.
Assay [3] in a line: inhibitors of E-selectin induction by TNFa, primary screen, imaging, HUVEC, immunofluorescence, MLSMR starter and 10KST1 sets (AID 487;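 active = visually confirmed hit in the image check and inhibition above 20%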;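 as to inhibition: signal is fraction of cell area covered by stained E-selectin grains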;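 as to nuclei count: 100% = median nuclei count of all wells on the same plate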). The note with it: HUVEC TNFalpha-induced E-selectin immunofluorescence imaging, at 2 µM; inhibition: stronger effect = higher value; nuclei count: measured here: cell number, toxicity.
Assay [4] concerns the target Voltage-gated potassium channel subunit beta-2 (Rattus norvegicus) (UniProt P62483). Description: KvBeta enzyme negative modulators, primary screen, biochemical, NADPH fluorescence (AID 622;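 active = fluorescence slope higher than the sample average by over 3 SD, cut at about -0.22 in these data, passing the limit was not always enough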;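 also: slope of raw intensity against log time taken from 70 to 1610 s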). The note with it: recombinant KvBeta, 4-cyanobenzaldehyde reduction, at 10 µM, stronger effect = higher value.
For assay [5] the target is unchanged. Description: KvBeta positive modulators, primary screen, biochemical, NADPH fluorescence (AID 623;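 active = NADPH fluorescence slope more negative than the mean of all samples by about 3 SD, 99.7% confidence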;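 also: fluorescence intensity change per second fitted from 20 to 320 s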). The note with it: Recombinant KvBeta, NADPH fluorescence decrease slope, 10 min; at 10 µM; stronger effect = lower value.
The target in assay [6] is Muscarinic acetylcholine receptor M4 (Homo sapiens) (UniProt P08173). Description: compounds altering M4/GIRK thallium flux, either direction, primary screen, M4 allosteric agonist project, cell-based, HEK293 M4/GIRK, BTC-AM (AID 625;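 active = fluorescence slope after compound addition differing from the mean of all tested samples at 99.7% confidence, mostly higher but some lower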;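 also: thallium influx through GIRK channels coupled to M4 in HEK293 cells with BTC-AM dye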). The note with it: at 10 µM, actives lie on both sides. Summed up:
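System: HEK293 cells with M4 receptor and GIRK channels | Incubation: Cells overnight at 37 °C, BTC-AM loading 1 h, reads 2 min total | Technique: Kinetic BTC-AM fluorescence sampled at 1 Hz, 10 s pre-addition baseline | Measure: Post-addition slope, 15–24 s, of baseline-normalized fluorescence | Control set: Carbachol positive, DMSO negative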

The nature of assay [7]: inhibitors of Sendai virus-induced IRF3 signaling, primary screen, TLR/RLR signaling modifier project, cell-based, Sendai virus stimulus, luciferase, 10K MLSCN set (AID 602276;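 active = inhibition at or above 50% at 10 µM; inactive = inhibition below 50%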;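 also: firefly luciferase from ISG56 promoter only with Renilla not read in this screen; 0% = Sendai virus plus DMSO and 100% = medium plus DMSO without virus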). Particulars: HEK293 RL24 IRF3 luciferase reporter, at 10 µM, stronger effect = higher value. On the technique in general: A reporter such as luciferase makes a cellular process visible.
A short description of assay [8]: inhibitors of poly I:C-induced TLR3 signaling, primary screen, cell-based, poly I:C stimulus, luciferase, 10K MLSCN set (AID 602277). Particulars: HEK293-TLR3 RL24 IRF3 luciferase reporter, at 10 µM, stronger effect = higher value.

Voltage-gated potassium channel subunit beta-2 (Rattus norvegicus), sequence (P62483 whole entry, looked up): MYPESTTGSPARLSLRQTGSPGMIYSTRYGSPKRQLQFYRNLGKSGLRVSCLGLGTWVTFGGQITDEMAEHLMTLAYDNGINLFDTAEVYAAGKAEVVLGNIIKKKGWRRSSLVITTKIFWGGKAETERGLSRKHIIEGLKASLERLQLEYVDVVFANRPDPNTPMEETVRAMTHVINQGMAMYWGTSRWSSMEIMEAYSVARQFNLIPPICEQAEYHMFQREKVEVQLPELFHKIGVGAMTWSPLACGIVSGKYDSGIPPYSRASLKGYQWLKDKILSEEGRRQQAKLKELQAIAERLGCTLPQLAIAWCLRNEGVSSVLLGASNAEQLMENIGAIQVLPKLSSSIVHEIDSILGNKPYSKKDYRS
Muscarinic acetylcholine receptor M4 (Homo sapiens), sequence (P08173 whole entry, looked up): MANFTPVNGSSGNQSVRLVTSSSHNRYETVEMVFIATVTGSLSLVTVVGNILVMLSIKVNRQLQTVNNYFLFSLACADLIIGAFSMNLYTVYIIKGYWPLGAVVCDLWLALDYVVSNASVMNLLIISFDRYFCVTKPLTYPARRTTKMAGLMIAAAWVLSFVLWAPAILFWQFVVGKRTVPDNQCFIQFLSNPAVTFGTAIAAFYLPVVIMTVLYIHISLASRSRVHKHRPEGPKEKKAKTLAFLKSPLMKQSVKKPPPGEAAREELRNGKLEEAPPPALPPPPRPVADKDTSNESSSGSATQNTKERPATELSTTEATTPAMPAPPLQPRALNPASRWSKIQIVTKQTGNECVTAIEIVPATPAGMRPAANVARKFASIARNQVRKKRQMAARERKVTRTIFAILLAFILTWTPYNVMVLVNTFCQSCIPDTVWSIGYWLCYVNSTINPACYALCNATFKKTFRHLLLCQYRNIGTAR

Take `Cc1ccc(NC(=O)CSc2nnc(CSc3nc(C)cc(C)n3)n2Cc2ccco2)c(C)c1`: in assay [1], the cell count is 655. The inhibition was 1.6% (inactive) in assay [1], -23.6% (inactive) in assay [3], -22% (inactive) in assay [7] and -4.45% (inactive) in assay [8]. Further, in assay [2], the inhibition of aggregation is 1.3% (inactive). Moreover, the nuclei count is 79.3% in assay [2] and 108% in assay [3]. The fluorescence slope in assay [4] is -0.454 (inactive); in assay [6] it was 0.0102 (inactive). Further, in assay [5], the NADPH fluorescence slope is 5.9e-05 (inactive).
In the case of `COC(=O)Cn1c2c(c3cc(C)ccc31)CCCC2`, in assay [1], the cell count is 640. The inhibition in assay [1] is -9.9% (inactive); in assay [3], -28.6% (inactive); in assay [7] it was 18.4% (inactive); in assay [8], 21.6% (inactive). Also, in assay [2], the inhibition of aggregation was 23.1% (inactive). Moreover, the figures for the nuclei count in assay [2] and in assay [3] were 91.1% and 111%, respectively. Further, the results for the fluorescence slope in assay [4] and in assay [6] were -0.523 (inactive) and 0.00431 (inactive), respectively. For the same compound, the NADPH fluorescence slope in assay [5] was -0.000167 (inactive).
With `COc1ccc(N2CCN(C(=O)CSc3ccccc3N)CC2)cc1`, in assay [1], the cell count came out at 334. In addition, the inhibition in assay [1] is -3% (inactive); in assay [3] it was -18.9% (inactive); in assay [7] it was 4.54% (inactive); in assay [8], 22.7% (inactive). Moreover, in assay [2], the inhibition of aggregation was 7.8% (inactive). In addition, the nuclei count stood at 96.1% in assay [2] and 106% in assay [3]. For the same compound, the values for the fluorescence slope in assay [4] and in assay [6] were -0.501 (inactive) and 0.00478 (inactive), respectively. The NADPH fluorescence slope in assay [5] was -0.00016 (inactive).
Take `CC1(C)CC(=O)c2cc(OCC(=O)NCCCN3CCN(c4ccccc4F)CC3)ccc2O1`: the cell count in assay [1] was found to be 398. Also, the inhibition is 5.8% (inactive) in assay [1], -156% (inactive) in assay [3], 9.74% (inactive) in assay [7] and 2.15% (inactive) in assay [8]. For the same compound, the inhibition of aggregation in assay [2] is -2% (inactive). For the same compound, the nuclei count in assay [2] stood at 91.6%; in assay [3] it was 103%. In addition, the fluorescence slope was -0.366 (inactive) in assay [4] and 0.00645 (inactive) in assay [6]. Further, in assay [5], the NADPH fluorescence slope is 3e-05 (inactive).
`COc1ccc(OC)c(C2=NOC(C(=O)NCCN3CCOCC3)C2)c1` (stereo not given): the cell count in assay [1] was determined as 715. Further, the inhibition in assay [1] is -22.4% (inactive); in assay [3] it was -20.4% (inactive); in assay [7], 17.7% (inactive); in assay [8], 25% (inactive). Further, the inhibition of aggregation in assay [2] was 12.9% (inactive). The nuclei count worked out at 96% in assay [2] and 85.7% in assay [3]. The fluorescence slope was -0.62 (inactive) in assay [4] and 0.00547 (inactive) in assay [6]. Besides, in assay [5], the NADPH fluorescence slope is 3.7e-06 (inactive).
Consider `O=C(COc1ccc(Cl)cc1)Nc1ncccn1`, for which the cell count in assay [1] was 436. Further, the inhibition is -3.8% (inactive) in assay [1], -12.3% (inactive) in assay [3], 14.4% (inactive) in assay [7] and -0.516% (inactive) in assay [8]. Besides, the inhibition of aggregation in assay [2] is 4.3% (inactive). In addition, the nuclei count in assay [2] turned out to be 98.6%; in assay [3] it was 87.1%. The values for the fluorescence slope in assay [4] and in assay [6] were -0.456 (inactive) and 0.00491 (inactive), respectively. Besides, the NADPH fluorescence slope in assay [5] is -7.3e-05 (inactive).
In the case of `CC(C)NC(=O)CSc1nnc(-c2ccc(C(C)(C)C)cc2)n1C`, the cell count in assay [1] was found to be 563. Moreover, the inhibition was -16% (inactive) in assay [1], 8% (inactive) in assay [3], 4.36% (inactive) in assay [7] and 1.25% (inactive) in assay [8]. The inhibition of aggregation in assay [2] was -4.3% (inactive). In addition, the nuclei count in assay [2] was 96.8%; in assay [3] it was 117%. The values for the fluorescence slope in assay [4] and in assay [6] were -0.465 (inactive) and 0.00698 (inactive), respectively. Moreover, in assay [5], the NADPH fluorescence slope was 5.2e-06 (inactive).
On to `Cc1nc(NCc2ccccn2)c2ccccc2n1`, for which the cell count in assay [1] turned out to be 416. Besides, the inhibition in assay [1] is -13.6% (inactive); in assay [3] it was -49.1% (inactive); in assay [7], 4.35% (inactive); in assay [8] it was -44.1% (inactive). Besides, the inhibition of aggregation in assay [2] was 13% (inactive). Further, the nuclei count in assay [2] was 69.7%; in assay [3], 121%. Further, the fluorescence slope was -0.572 (inactive) in assay [4] and 0.00634 (inactive) in assay [6]. In addition, in assay [5], the NADPH fluorescence slope was -4.7e-05 (inactive).
Regarding `Cc1nn(-c2ccc(F)cc2)c2sc(C(=O)OCC(=O)N3CCC(C)CC3)cc12`, in assay [1], the cell count worked out at 359. Besides, the inhibition was -4.2% (inactive) in assay [1], 0.8% (inactive) in assay [3], -2.34% (inactive) in assay [7] and -1.01% (inactive) in assay [8]. Moreover, in assay [2], the inhibition of aggregation is -8.8% (inactive). Also, the nuclei count in assay [2] worked out at 95.7%; in assay [3] it was 106%. For the same compound, the fluorescence slope was -0.514 (inactive) in assay [4] and 0.00495 (inactive) in assay [6]. Further, the NADPH fluorescence slope in assay [5] was -3.9e-05 (inactive).
`CCOC(=O)c1sc(NC(=O)CSc2nnc(-c3ccco3)n2CC)c(C(=O)OCC)c1C`: the cell count in assay [1] came out at 696. Also, the inhibition in assay [1] is -10.9% (inactive); in assay [3], -27.8% (inactive); in assay [7], -9.39% (inactive); in assay [8], -38.2% (inactive). In addition, the inhibition of aggregation in assay [2] was -26.7% (inactive). Moreover, the results for the nuclei count in assay [2] and in assay [3] were 104% and 92.7%, respectively. The fluorescence slope in assay [4] was -0.565 (inactive); in assay [6], 0.00558 (inactive). Also, the NADPH fluorescence slope in assay [5] was -3.7e-05 (inactive).
